Data set [1] can be described thus: Inhibition of chymotrypsin-like activity of 20S proteasome using suc-LLVY-AMC as substrate preincubated for 10 mins before substrate addition at pH 2.0 by fluorescence assay. The method, boiled down: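 Inhibitor from 0.1 M ethanol stock diluted into pH 2.0 buffer (0.148 M HCl, 0.052 M KCl) and equilibrated overnight at room temperature (24 h per text). 20S proteasome SDS-activated, preincubated 10 min with inhibitor; Suc-LLVY-AMC added; fluorescence (ex 360/em 460 nm) read after 30 min. Assay-well pH checked. Quadruplicates; variable-slope sigmoidal fit.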

Data set [2] in a line: Inhibition of chymotrypsin-like activity of 20S proteasome using suc-LLVY-AMC as substrate preincubated for 10 mins before substrate addition at pH 7.6 by fluorescence assay. The essentials:
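Inhibitor from 0.1 M ethanol stock diluted into pH 7.6 buffer (25 mM HEPES, 0.5 mM EDTA) and equilibrated overnight at room temperature (24 h per text). SDS-activated 20S proteasome preincubated 10 min with inhibitor before Suc-LLVY-AMC; fluorescence ex 360/em 460 nm after 30 min. Quadruplicates; variable-slope sigmoidal fit.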

Data set [3] can be described thus: Inhibition of intracellular chymotrypsin-like activity of 20S proteasome in human HEK293 cells after 24 hrs by fluorescence plate reader. The format is cell-based. The following applies: HEK293, 24 h. The essentials:
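HEK 293 ZsGreen proteasome-sensor cells (stable ZsGreen–ornithine decarboxylase degron fusion, G418 maintenance) seeded 3.2 × 10⁴ per well, grown 24 h. Then 24 h with inhibitor at 37 °C, 5% CO₂. Cells lysed in HEPES/EDTA/5% Triton buffer for 1 h; fluorescence ex 485/em 535 nm. Quadruplicates; variable-slope sigmoidal fit.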

In data set [4] the test system is HEK293. As to the kind of experiment: Ratio of IC50 for intracellular chymotrypsin-like activity of 20S proteasome in human HEK293 cells to IC50 for in vitro chymotrypsin-like activity of 20S proteasome. The format is cell-based.
Data set [5] can be described thus: Cytotoxicity against human FSCLL cells after 24 hrs by MTT assay. The class given is cell-based. The essentials: (§1)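 Cells seeded at 3.2 × 10⁴ per well, grown 24 h at 37 °C, 5% CO₂, then exposed to inhibitor dilutions 24 h. Inhibitor from 0.1 M ethanol stock, pre-equilibrated overnight in pH 2.0 or pH 7.6 buffer. MTT (5 mg/mL) added for 3 h; formazan dissolved overnight in acidic Triton/isopropanol; A570 read. Quadruplicates; variable-slope sigmoidal fit.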
(In general: Tetrazolium assays rely on reduction of a dye to a coloured formazan, in cell work by metabolically active cells.)

Data set [6] is described as follows: Ratio of CC50 for human follicular small-cell lymphocytic leukemia cells to IC50 for chymotrypsin-like activity of 20S proteasome at pH 2.0.
Data set [7] is described as follows: Ratio of CC50 for human follicular small-cell lymphocytic leukemia cells to IC50 for intracellular chymotrypsin-like activity of 20S proteasome in human HEK293 cells.
The test system of data set [8] is HEK293. As to the kind of experiment: Metabolic stability in human HEK293 cells assessed as aminopeptidase-mediated compound degradation at 10^-4 M after 24 hrs by LCMS analysis. The format is ADME, cell-based. As to conditions: hek293, 24 h, 100 µM. The method, boiled down:
(§2)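 Intact cells, 2 × 10⁶ in 900 μL medium, incubated with inhibitor at 10⁻⁴ M for 24 h, 37 °C, 5% CO₂. Aliquots taken at time points and quenched in 1 M HCl containing Trp-Tyr internal standard. Analysed by ESI LCMS on C18 reversed phase.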

Data set [9] is described as follows: Metabolic stability in human FSCLL cells assessed as aminopeptidase-mediated compound degradation at 10^-4 M after 24 hrs by LCMS analysis. The format is ADME, cell-based. The following applies: 100 µM. The method, boiled down: as §2
Data set [10] deals with HEK293. As to the kind of experiment: Metabolic stability in human HEK293 cells assessed as cell lysate-mediated compound degradation at 10^-4 M after 24 hrs by LCMS analysis. The format is ADME, cell-based. As to conditions: hek293, 24 h, 100 µM.
Data set [11] is described as follows: Metabolic stability in human FSCLL cells assessed as cell lysate-mediated compound degradation at 10^-4 M after 24 hrs by LCMS analysis. The class given is ADME, cell-based. As to conditions: 100 µM.
A further data set is filed under the species Mus musculus. As to the kind of experiment: Inhibition of proteasome in mouse tumor cells relative to inhibition in blood cells. The class given is subcellular. The following applies: concentration not given here.
A short description of data set [12]: Cytotoxicity against human HEK293 cells after 24 hrs by MTT assay. The format is cell-based. The essentials:
as §1

SMILES strings stand for the structures. pIC50: −log10 of the molar value. Bounds are passed on as bounds.

One may read the pIC50 as the negative decadic logarithm of the IC50, by convention in mol/L. Low values mean a high IC50, high ones a low IC50. Broadly, the CC50 is the concentration at which the toxic effect on the cells reaches its halfway point. Higher therefore signals better tolerance by the cells. With `CC(C)C[C@H](NC(=O)CN)B(O)O`, the pIC50 was 7.68 in [1], 6.37 in data set [2] and < 5.00 in data set [3]. Moreover, the Ratio IC50 with HEK293 [4] was > 470. In [5], half-maximal cytotoxicity (CC50 at 24 h) was put at 670 nM. The results for the “Ratio CC50/IC50” value in data set [6] and in [7] were 30 and <0.07, respectively. Moreover, the Stability entry (with HEK293 [8]; in [9]; in the data set on HEK293 [10]; in [11]) was “Stable” throughout.
By inhibition is commonly meant how much of the control response was suppressed. The low end stands for little suppression, the high end for strong suppression. `CC(C)C[C@H](NC(=O)[C@H](Cc1ccccc1)NC(=O)c1cnccn1)B(O)O` [BORTEZOMIB]: the inhibition in the data set listed under Mus musculus is 44.8%. Also, the results for the negative-log IC50 (pIC50) in data set [1], in data set [2] and in data set [3] were 8.00, 7.85 and 7.57, respectively. The Ratio IC50 in the data set with HEK293 [4] is 2.7. In addition, the results for the CC50 at 24 h in [12] and in data set [5] were 347 nM and 4 nM, respectively. Moreover, the “Ratio CC50/IC50” value is 0.4 in data set [6] and 0.16 in data set [7].
On to `CC(C)C[C@H](NC(=O)CNC(=O)c1cc(Cl)ccc1Cl)B1OC(=O)CC(CC(=O)O)(C(=O)O)O1` (stereo not given in full), for which the inhibition in the data set filed under Mus musculus is 74.9%.
On to `CC(C)C[C@H](NC(=O)[C@H](C)N)B(O)O`, for which the negative logarithm of the IC50 (pIC50) in data set [1] is 7.30; in [2] it was 6.44; in [3] it was < 5.00. For the same molecule, in the data set with HEK293 [4], the Ratio IC50 is > 200. The molecule also registered a CC50 at 24 h in [5] of 3200 nM. In addition, the results for the “Ratio CC50/IC50” value in data set [6] and in data set [7] were 64 and <0.3, respectively. The Stability entry (in the data set with HEK293 [8]; in data set [9]; with HEK293 [10]; in data set [11]) was “Stable” in each case.
Consider `CC(C)C[C@H](NC(=O)[C@H](Cc1ccccc1)NC(=O)[C@@H](N)CC(C)C)B(O)O`, for which the Stability result (with HEK293 [10]; in data set [11]) was “Unstable” each time.
For `CC(C)C[C@H](NC(=O)[C@@H](N)Cc1ccccc1)B(O)O`, the pIC50 in [1] was 7.43; in data set [2], 6.85; in data set [3], < 5.00. In the data set with HEK293 [4], the Ratio IC50 is > 270. For the same molecule, the CC50 at 24 h in data set [5] is 90 nM. In addition, the entries for the “Ratio CC50/IC50” value in [6] and in [7] were 2.4 and <0.01, respectively. Further, the Stability entry (in the data set on HEK293 [8]; in [9]; in the data set on HEK293 [10]; in data set [11]) was “Stable” in each case.

The record behind these values is ChEMBL document CHEMBL1811907, “Chemical and biological evaluation of dipeptidyl boronic acid proteasome inhibitors for use in prodrugs and pro-soft drugs targeting solid tumors” (J Med Chem, 2011).
